Test results published in ChEMBL document CHEMBL4513216, “Probing the Open Global Health Chemical Diversity Library for Multistage-Active Starting Points for Next-Generation Antimalarials” (ACS Infect Dis, 2020).

Experiment: Toxicity liver stage against HepG2, at 10uM
Assay type: cell-based
Parameters: test concentration 10 uM, cell line HepG2-A16-CD81EGFP
Settings: human, HepG2-A16-CD81EGFP cells; read-out: INHIBITION
Procedure, shortened: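 Uninfected HepG2-A16-CD81EGFP cells, 3 × 10^3 per well, 1536-well, plated on prespotted compound at 10 μM final, parasite-free screening media added to match infected plates; puromycin 10 μM positive, DMSO 0.5% negative; run in parallel with 48 h PbLuc assay at 37 °C, 5% CO2; viability by CellTiter-Glo luminescence, normalized to controls.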

| SMILES | cytotoxicity at 10 µM [%] |
| --- | --- |
| CN1C(=O)C2(CC(=O)Nc3[nH]ncc32)c2cc(F)ccc21 (centres undefined) | 0.488 |
| Nc1nc2c(c(NC(=O)Nc3ccccc3)n1)CCCC2 | -9.74 |
| NC(=O)Cc1csc(NC(=O)C2CSCCC(=O)N2)n1 (centres undefined) | 0.722 |
| O=C(NC1CCC1)c1n[nH]c2c1CNCC2 | 1.67 |
| Cc1cnc(N2C[C@@H]3[C@@H](C2)OCC(=O)N3CC2CC2)nc1 | -0.357 |
| O=C(c1ncccn1)N1C[C@@H]2CN(CC3CC3)CCO[C@@H]2C1 | 6.99 |
| CCOCc1ncn2c1CN(C(=O)Nc1cccc(C)c1)CC2 | -8.92 |
| O=C(C1=CCCC1)N1C[C@H](Oc2cccnc2)[C@H]2OCCC[C@H]21 | -8.42 |
| CN(Cc1ccccn1)C1COC2(CCN(Cc3nccs3)CC2)C1 (centres undefined) | -16.2 |
| Cc1ccc(-c2noc(C3CCN3C(=O)c3c(C)noc3C)n2)s1 (centres undefined) | 6.09 |
| C=Cn1cc(CN2CCC(c3ncc(Cl)cc3S(C)(=O)=O)CC2)c(C)n1 | 7.38 |
| O=C(CCn1ccnc1)N1CC[C@H](Oc2ccc(F)cc2)[C@@H](O)CC1 | -3.06 |
| CCn1nccc1CN(C)C(=O)Cn1nc(C)cc1C | 6.18 |
| Cc1nc(COC(=O)c2cccnc2C)no1 | -0.2 |
| CCN(Cc1ccoc1)C(=O)Nc1ccccc1CN1CCOCC1 | -14.8 |
| CC(NC(=O)c1ccc2c(c1)COC2)c1cccc(N2CCOC2=O)c1 (centres undefined) | 14.9 |
| CNS(=O)(=O)CC(=O)N(C1CC1)C1Cc2ccccc2C1 | 3.45 |
| O=C(NCc1nnc2ccccn12)N1CCOC(c2ccsc2)C1 (centres undefined) | 0.305 |
| CCn1cc(CNc2ccc(Br)c(OC)c2)cn1 | 5.42 |
| Cc1ccc(C(=O)NCc2ccc(N(C)C)cc2)cn1 | -6.23 |
| CN(C)c1nccc(N(C)Cc2ncnn2C)n1 | 6.09 |
| O=C(CN1CCSC(c2ccccc2)C1)NCc1ccccn1 (centres undefined) | 14.5 |
| O=C1CCCN1c1cccc(CNCc2cc(F)ccc2F)c1 | 15.8 |
| Cc1cc(C)n(CC2CCCN2C(=O)Cc2cn3ccccc3n2)n1 (centres undefined) | 2.47 |
| CC(Cn1cccn1)NC(=O)Nc1ccc(N(C)C)nc1 (centres undefined) | 14.4 |
| NC(=O)C1CCN(Cn2nc(-c3ccccc3)oc2=O)CC1 | -16.8 |
| Cc1n[nH]cc1CNc1ccc2c(c1)N(C(=O)OC(C)(C)C)CCC2 | -1.97 |

| SMILES | cytotoxicity at 10 µM [%] |
| --- | --- |
| CC1CCN(CCNC(=O)c2cncnc2C(C)C)CC1 | -12 |
| CC(C)NC(=O)N1CC[C@@H]2CN(Cc3ccccc3)S(=O)(=O)[C@@H]2CC1 | 9.62 |
| O=C(c1ccncc1)N1CCCn2c(CN3CCCCC3)nnc2C1 | -5.77 |
| CN(C)C(=O)CCC1CCCN(Cc2cccc(-c3ccccn3)c2)C1 (centres undefined) | 3.45 |
| CN(CC1=CCCN(Cc2cccc(C#N)c2)C1)C(=O)c1ccco1 | -5.15 |
| O=C(CSCC1CC1)N1CCCC2(CCC(=O)N(CC3CC3)C2)C1 (centres undefined) | 3.8 |
| OCC1CCCN(c2ncnc3c2Cc2ccccc2OC3)C1 (centres undefined) | 1.44 |
| COc1ccc(CCC(=O)N2CCNCC2C(=O)N2CCCC2)cc1 (centres undefined) | 1.18 |
| CCc1ccc(CN(C)C(=O)C2CC(=O)N(c3cccc(O)c3)C2)nc1 (centres undefined) | -3.57 |
| CCn1cc(S(=O)(=O)NC2CCCN(CC3CCCCC3)C2)cn1 (centres undefined) | -7.25 |
| COCCN1CCN(Cc2ccc(C(C)=O)cc2)[C@H]2CS(=O)(=O)C[C@H]21 | -0.571 |
| CCc1cc(NCC(N)=O)nc(N2CCCCC2)n1 | 9.95 |
| O=C(NCCn1ccnc1-c1cc2n(n1)CCCNC2)c1ccncc1 | -1.84 |
| COc1ccc(C)cc1-n1cnnc1C1CC(=O)N(C)C1 (centres undefined) | -9.25 |
| Cc1nc(CN(C)Cc2cnc(N3CCOCC3)s2)no1 | 1.87 |
| COCc1nc(Cn2c(C)cc(C(F)(F)F)cc2=O)no1 | -2.74 |
| COc1cc(C)ccc1C(=O)N1CCC2(CCC(=O)N(C(C)C)C2)CC1 | 3.76 |
| COc1ccc(C(=O)N2C[C@@H](CN3CCOCC3)[C@@H](CO)C2)c(C)c1 | -13.8 |
| O=C(O)[C@@H]1CN(C(=O)c2ccc3[nH]nnc3c2)C[C@H]1c1cccc(F)c1 | -8.66 |
| O=C(c1ccc(F)c(F)c1)N1CCCC(Nc2ccc(F)cc2)C1 (centres undefined) | -12.1 |
| O=S(=O)(N1CCCC1)N1CCCCC1CCc1ccccc1 (centres undefined) | -5.65 |
| COc1cccc(N2CCN(C(=O)[C@H](O)C3CCCCC3)CC2=O)c1 | -14.1 |
| Cc1nccnc1N1CCC2(CCCN(C3CCOCC3)C2=O)C1 (centres undefined) | -8.8 |
| COCCc1ncc(CN2CCC(Oc3ccccc3C)CC2)cn1 | 4.67 |
| O=C(Cc1ccc2c(c1)CCCC2)NCCNc1cnccn1 | -0.882 |
| Cc1noc(NC(=O)c2ccc(Br)o2)n1 | -3.75 |
| COc1ccnc(N2CCN(C(=O)CN3CCOCC3)CC2)n1 | -0.819 |

| SMILES | cytotoxicity at 10 µM [%] |
| --- | --- |
| O=C(NCCOc1ccc2c(c1)OCO2)C1CC(=O)N(C2CC2)C1 (centres undefined) | -6.75 |
| Cc1cnn(C2CCCN(C(=O)Cc3ccc4c(c3)CCO4)C2)c1 (centres undefined) | -5.83 |
| O=C(c1cnn(-c2ccccc2Cl)c1)N1CCN(CCO)CC1 | -4.26 |
| COc1c(C2CCCN2CC(=O)Nc2nc(C)cs2)c(C)nn1C (centres undefined) | -6.76 |
| Cc1cccc(C(=O)N2CCCN(Cc3cnn(C)c3)CC2)n1 | -10.5 |
| COc1cccc(-n2c(C)cc(C(=O)NS(C)(=O)=O)c2C)c1 | -6 |
| CCN1CCC(NC(=O)CN2CCCCC2Cn2cc(C)cn2)CC1 (centres undefined) | 0.144 |
| Cc1cc(C)c(CNC(=O)N2CCCC2c2ccccc2)c(=O)[nH]1 (centres undefined) | -0.818 |
| Cc1nc(CN(C)C2CCN(CCCOc3ccccc3)C2)no1 (centres undefined) | -9.26 |
| Cc1cnn(CC2CN(Cc3nc(N)c4ccccc4n3)CCO2)c1 (centres undefined) | 5.9 |
| Cc1cc(F)ccc1S(=O)(=O)NCc1cccc(C(=O)N2CCCC2)c1 | -1.2 |
| CCCC(=O)N(CCCN1CCOCC1)c1nc2c(F)cccc2s1 | -10.7 |
| Cc1cc(C(=O)N2CCO[C@H]3[C@H](Oc4ccccn4)CC[C@@H]32)c(C)[nH]1 | -107 |
| Cc1ccc(N2C[C@H]3CCN(Cc4ccncc4)C[C@H]3C2)nn1 | -111 |
| CNC(=O)CN1C(=O)CCC12CCCN(Cc1cccc(F)c1)C2 (centres undefined) | -5.51 |
| Cc1ncsc1CN1C[C@@H]2COC[C@]2(C(=O)NC2CC(F)(F)C2)C1 | -103 |
| O=C(C1CCC1)N1CC[C@H](O)[C@@H]1Cc1cccnc1 | -105 |
| O=C(C1CCOCC1)N1C[C@@H]2C[C@@H](c3nc(C4CC4)cs3)O[C@@H]2C1 | -10.1 |
| Cn1cccc1C(=O)N1CC2(CCN(C(=O)c3cccnc3)C2)C1 | -98.4 |
| CN(Cc1ccco1)[C@@H]1CN(Cc2ccc(F)cc2)C[C@@H]2CCCO[C@@H]21 | 2.91 |
| CCOCCN1C[C@@H]2CCCO[C@@H]2[C@H](NC(=O)c2cnoc2C)C1 | -119 |
| Cn1nnc2c1C(COCc1ccccn1)CN(C(=O)c1cccs1)C2 (centres undefined) | -11.2 |
| c1cc(CN2C[C@@H]3OCCN(CCN4CCCC4)[C@@H]3C2)ccn1 | 3.39 |
| Cn1cc(CCC(=O)N2C[C@@H]3CC[C@H]2CN(Cc2ccccc2)C3)cn1 | -1.97 |
| COc1ccnc(N2C[C@H]3CC[C@@H](C2)N(CC2CCC2)C3=O)n1 | -0.054 |
